ZTA DNA inh – ZTA (EBV) inhibition in EBNA-1 counter-screen; ZTA-DNA binding, fluorescence polarization; inhibition, % at 11 µM; hit rate 0.15% among 320,000; in the data active = inhibition above about 33%
EBNA-1 inhibitor – blocks EBNA-1 binding to DNA; EBNA-1 DNA binding, fluorescence polarization; hit rate 0.34% among 300,000; inhibition, % at 14.8 µM; AID 1950; in the data active = inhibition above about 28%
procasp3 activ – activates human procaspase-3; recombinant procaspase-3 D3A, Ac-DEVD-pNA absorbance 405 nm; activation, % at 8.5 µM; hit rate 0.11% among 330,000;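 active = activation above the mean of all tested compounds plus 3 SD, cut at about 21% in these data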;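 also: 0% = DMSO alone and 100% = DMSO wells spiked with extra 5 µM PC-3 D3A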
Target sequence (P42574 whole entry D9A/D28A/D175A): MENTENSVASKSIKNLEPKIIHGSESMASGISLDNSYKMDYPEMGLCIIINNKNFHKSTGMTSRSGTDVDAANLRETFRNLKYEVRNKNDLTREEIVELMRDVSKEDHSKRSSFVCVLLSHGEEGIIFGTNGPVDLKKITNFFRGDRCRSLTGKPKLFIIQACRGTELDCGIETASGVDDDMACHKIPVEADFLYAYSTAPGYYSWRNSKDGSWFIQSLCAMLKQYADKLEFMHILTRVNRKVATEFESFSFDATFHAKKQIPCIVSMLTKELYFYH
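Test system: Procaspase-3 D3A mutant, all three cleavage aspartates alanine | Dosing: Single dose, 8.5 µM nominal compound, 0.8% DMSO | Schedule: 1 h preincubation, 2 h reaction | Technique: 405 nm absorbance of p-nitroaniline, reads at 0 and 120 min | Repeats: One well per compound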
Apaf-1 inh – inhibitors of human Apaf-1 apoptosome; reconstituted apoptosome caspase-3 activity, DEVD-Rh110 fluorescence; inhibition, % at 20 µM; hit rate 0.71% among 330,000; active = inhibition of at least 40% at 20 µM;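 also: plate controls were DMSO wells for no effect and DEVD-CHO caspase inhibitor wells for full effect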
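System: Apoptosome proteins | Medium: Hepes pH 7.5 with detergent and BSA | Also added: Cytochrome c trigger plus (Z-DEVD)2-Rh110 caspase-3 substrate | Incubation: 30 min compound preincubation, 50 min activation, room temperature | Detection: Rhodamine 110 fluorescence at Ex 480/Em 540 nm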
GSTO1 inh – blocks human GSTO1 in RBBP9 counter-screen | recombinant GSTO1, activity-based probe fluorescence polarization | inhibition, % at 5.96 µM | hit rate 1.1% among 300,000;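 active = inhibition above the campaign mean inhibition plus 3 SD, cut at about 35% in these data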;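 also: 0% = GSTO1-1 with DMSO and 100% = wells lacking GSTO1-1 enzyme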
procasp7 counter – counter-screen for procaspase-3 activators: activators of human procaspase-7. recombinant procaspase-7, Ac-DEVD-pNA absorbance 405 nm; D23A/D198A/D206A triple mutant, cannot self-cleave; scale: DMSO 0, 5 µM enzyme 100. AID 463210. activation, % at 8.5 µM. hit rate 0.093% among 330,000. P55210;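 active = percent activation above the screen-wide mean plus 3 SD, cut at about 25% in these data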
Target sequence (P55210 whole entry D23A/D198A/D206A): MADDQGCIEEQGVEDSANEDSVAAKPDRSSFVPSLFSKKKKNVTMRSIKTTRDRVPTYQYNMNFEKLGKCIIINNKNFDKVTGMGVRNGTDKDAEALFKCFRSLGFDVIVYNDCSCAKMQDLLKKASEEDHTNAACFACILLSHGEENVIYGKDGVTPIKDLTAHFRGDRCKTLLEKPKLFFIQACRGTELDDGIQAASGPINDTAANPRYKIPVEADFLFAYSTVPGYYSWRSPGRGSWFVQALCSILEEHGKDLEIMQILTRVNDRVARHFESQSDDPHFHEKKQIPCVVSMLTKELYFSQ
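Assay system – Uncleavable procaspase-7 mutant enzyme · Quantity – 2 µM procaspase-7 mutant as dispensed · Times – 1 h preincubation, 2 h reaction · Dosing – single nominal 8.5 µM compound dose, 0.8% DMSO final · Buffer or medium – Zinc-free 50 mM HEPES buffer, pH 7.4, with NaCl and Triton X-100 · Detection – Epi-absorbance of released pNA at 405 nm, two timepoints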
procasp7 triplic – activates human procaspase-7, counter-screen for procaspase-3 activators | activation, % at 8.5 µM | AID 488941 | 210 tested, under 10 active | shares compounds with procasp3 activ | recombinant procaspase-7, Ac-DEVD-pNA absorbance; asp23/198/206-to-Ala mutant, cannot self-cleave;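 active = mean activation above a set limit taken from an earlier procaspase-7 screen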;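 also: 0% = DMSO wells and 100% = DMSO plus 5 µM procaspase-7 enzyme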
proCasp3 confirm – procaspase-3 (human) activation, confirmed. shares compounds with procasp3 activ. recombinant PC-3 D3A, Ac-DEVD-pNA absorbance 405 nm; 100% is higher-enzyme control. activation, % at 8.5 µM. hit rate 10% among 210;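 active = mean activation above a set limit carried over from the earlier primary screen, cut at about 22% in these data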
Active calls of the source: *; x = not tested or not shown. Hits are enriched below; roughly 1.8% of the tested compounds scored in any of these assays.

SMILES | ZTA DNA inh | EBNA-1 inhibitor | procasp3 activ | Apaf-1 inh | GSTO1 inh | procasp7 counter | procasp7 triplic | proCasp3 confirm
CCCc1ccc2oc(C(=O)N3CCN(c4cnccn4)CC3)c(C)c2c1 | 7.7 | -0.7 | -0.9 | 36.8 | -0.1 | 11.2 | x | x
Cc1ccc(C(CC(=O)O)NC(=O)CN2C(=O)c3ccccc3C2=O)cc1 (configuration not stated) | 22.4 | 8.8 | 5.5 | 3.5 | 5.9 | 7.4 | x | x
Cc1ccc(S(=O)(=O)Oc2ccc(/C=C(/NC(=O)c3ccccc3)C(=O)O)cc2)cc1 | 5.6 | -3.7 | 56.5* | 9.5 | 22.7 | 0.5 | 3.1 | 4.1
Cc1cccn2c(=O)c3cc(C(=O)NCCc4ccccc4)sc3nc12 | 3.7 | 1.6 | 31.4* | 27.7 | -6.7 | 5.0 | -18.6 | -14.3
Cc1ccc2sc(N(CCCN(C)C)C(=O)c3ccc(S(=O)(=O)N(C)Cc4ccccc4)cc3)nc2c1C | -0.7 | -13.4 | -2.7 | 31.8 | -3.7 | -4.3 | x | x
CCOC(=O)[C@H]1[C@H]2COc3ccc(OC)cc3[C@@H]2N2C(=O)CN(CCc3c[nH]c4ccccc34)C(=O)[C@@]12C | -30.6 | x | 4.6 | 7.8 | x | 19.7 | x | x
CCN(CC)S(=O)(=O)c1ccc2c(c1)c(=O)c(C(=O)N1CCOCC1)cn2C | 11.2 | 5.2 | 45.9* | -13.8 | 5.6 | 7.0 | 2.5 | 1.1
Cc1cc(N/N=C/c2ccc(N(C)C)cc2)c2ccccc2n1 | -10.4 | -10.4 | 28.1* | 6.3 | 5.8 | 23.8 | -4.4 | -5.5
CCOc1ccc(-c2c(C(=O)N/N=C/c3ccc(C)s3)nnn2-c2nonc2N)cc1 | 5.4 | -17.8 | 25.7* | 6.4 | -9.1 | -6.4 | -3.0 | -3.6
CCOCCCNC(=O)c1ccc(N(C)S(=O)(=O)c2ccc(OC)cc2)cc1 | 14.6 | 12.8 | 22.2* | -9.2 | 2.8 | -2.5 | 1.3 | 4.9
CCc1nnc(NC(=O)CSc2nnc3c(C)cc4c(C)ccc(C)c4n23)s1 | -4.8 | 0.8 | 22.3* | -6.6 | 3.2 | -0.2 | 3.0 | 3.8
O=c1cc(Nc2cccc(Br)c2)[nH]c(=O)[nH]1 | -5.3 | -11.7 | 6.1 | 7.4 | -8.6 | -0.9 | x | x
CCC(C)NC(=O)CNC(=O)c1nn(-c2ccc(OC)c(Cl)c2)c(=O)c2ccccc12 (configuration not stated) | 6.1 | 2.3 | 21.7* | 1.3 | -2.0 | 2.6 | 3.3 | 2.8
COc1cc(/C=N\Nc2nc3ccccc3[nH]2)cc(OC)c1OC | 4.5 | 4.7 | 7.6 | 5.0 | -10.2 | -14.1 | x | x
Cc1c(CCC(=O)O)c(=O)oc2cc(O)ccc12 | 7.9 | -7.4 | 23.8* | -8.2 | -1.3 | 20.7 | -20.8 | -11.6
CCOc1ccc(NC(=O)CN(C)C(=O)c2cc(S(=O)(=O)N3CCCCC3)ccc2C)cc1OCC | -8.7 | -0.1 | 4.4 | 2.9 | 9.3 | 11.2 | x | x
COCCNc1ncnc2c1cnn2Cc1ccccc1Cl | 8.6 | 10.3 | 22.7* | -5.3 | 5.3 | 1.1 | 2.2 | 1.4
Cc1ccccc1C(=O)N1CCC(C(=O)Nc2nc3ccc(F)cc3s2)CC1 | 11.3 | 2.6 | 23.4* | 13.6 | 4.0 | 3.1 | 3.4 | 6.8
Oc1c(Br)cc(Br)cc1/C=N/NC(=S)N[C@H]1CC2C=CC1C2 (some centres not stated) | 8.8 | -3.9 | 23.1* | 26.6 | -11.1 | 19.2 | 19.1 | 30.5*
CCOc1ccc(C(NC(=O)CC)c2c(O)ccc3ccccc23)cc1 (configuration not stated) | -10.2 | 10.1 | 9.3 | 8.4 | -3.5 | 0.9 | x | x
Cc1cc2nn(-c3cccc4ccccc34)nc2cc1N | 1.1 | 8.2 | 21.6* | 27.8 | 14.8 | 5.0 | 5.4 | 24.5*
Nc1ccccc1-c1nc2ccccc2s1 | -11.2 | -0.6 | -6.9 | 12.0 | 26.0 | -2.7 | x | x
Cc1ccccc1SCC(=O)N/N=C/c1ccc(F)cc1 | 9.0 | 4.4 | 14.1 | 7.7 | -1.6 | -6.3 | x | x
O=C(N[C@@H](Cc1ccccc1)C(=O)NC1CC1)c1ccc(Cl)cc1 | 11.2 | 8.0 | -6.6 | 5.9 | 2.2 | -10.0 | x | x
C=CCN(c1ccccc1)S(=O)(=O)c1cccc(C(=O)Oc2ccc3c(C)cc(=O)oc3c2)c1 | -11.2 | 1.1 | 21.3* | 2.3 | 3.5 | 21.2 | -7.0 | -7.3
SMILES | ZTA DNA inh | EBNA-1 inhibitor | procasp3 activ | Apaf-1 inh | GSTO1 inh | procasp7 counter | procasp7 triplic | proCasp3 confirm
CCC(CC)CN1CCN=C1N(C)C | -1.4 | -2.1 | -1.7 | -3.5 | -2.1 | -6.5 | x | x
CN(CCc1cnn(C)c1)Cc1nc(CC2CC2)no1 | 11.5 | -4.0 | 4.3 | -19.3 | 8.6 | 2.5 | x | x
O=C(Cn1cc([N+](=O)[O-])ccc1=O)NC1CCCCC1 | 11.6 | x | 1.8 | -2.3 | x | -5.5 | x | x
O=C(CCNC(=O)c1ccc(Br)cc1)Nc1ncccc1O | 1.3 | 14.9 | -1.2 | -11.6 | 3.6 | 4.0 | x | x
O=c1cc(CN2CCN(S(=O)(=O)c3ccc4c(c3)OCCO4)CC2)c2ccc(O)cc2o1 | 4.5 | 7.8 | 21.5* | -2.5 | 7.0 | 24.2 | -22.3 | -13.8
COc1ccc2cc(S(=O)(=O)NCCCN3CCOCC3)ccc2c1 | -1.6 | 13.6 | 22.5* | 3.7 | 16.0 | -4.0 | 1.5 | 5.7
C#CCOCCOCCOCCNc1nc(N2CCN(C(=O)CCCCCCCCCCNC(=O)Cn3cc(C[C@@H](C)O)nn3)CC2)nc(N2CCN(C(=O)CCCCCCCCCCNC(=O)[C@@H](CCSC)n3cc(CCO)nn3)CC2)n1 | 0.7 | 5.2 | 3.9 | 29.6 | -27.3 | -11.4 | x | x
O=[N+]([O-])c1ccccc1-c1ccc(CN2CCN(c3ccccc3)CC2)o1 | 7.0 | 4.9 | 5.0 | 16.2 | 8.2 | -6.5 | x | x
O=C(CN1C(=O)/C(=C\c2ccccc2Br)Oc2ccccc21)NCCCN1CCOCC1 | 13.6 | 15.4 | 31.8* | 15.3 | -6.5 | 25.3 | -17.8 | -12.6
Cn1c(N)nc2nc(CCc3ccccc3)c(=O)[nH]c2c1=O | 1.5 | -16.0 | 21.8* | 13.6 | 6.1 | 6.4 | -22.3 | -14.3
O=C(CC1SCCNC1=O)Nc1cccc(C(F)(F)F)c1 (configuration not stated) | -9.0 | -3.4 | 67.2* | -0.9 | -0.6 | 5.7 | 1.2 | 3.7
CCNc1ccc(C(=O)OCC(=O)NC(C)c2ccccc2)cc1[N+](=O)[O-] (configuration not stated) | 4.8 | -9.4 | -0.9 | 2.4 | -1.9 | -6.5 | x | x
O=C1OCCN1C(=O)[C@H]1[C@H](c2ccc(Cl)cc2)C(c2ccc(F)cc2)=NN1c1ccc(Br)cc1 | x | x | 26.8* | 26.5 | x | 16.1 | -23.3 | -13.2
CNS(=O)(=O)c1cccc(C(=O)NNC(=O)c2ccc(COc3ccccc3)cc2)c1 | 0.4 | 1.1 | 3.5 | 1.6 | 1.2 | -0.5 | x | x

Assay outcomes (PubChem BioAssay)
